Laboratory results reported in ChEMBL document CHEMBL3244146, “Pyranenamines: a new series of antiallergic compounds” (1979).

Columns and labels:
[1] = test system: Rattus norvegicus; assay: Antiallergic activity in rat assessed as inhibition of egg albumin-induced passive cutaneous anaphylaxis at 10 mg/kg, iv treated for 30 secs followed by egg albumin-challenge measured after 30 mins relative to control; type: functional; settings: 0.5 h
[2] = test system: Rattus norvegicus; assay: Antiallergic activity in iv dosed rat assessed as inhibition of egg albumin-induced passive cutaneous anaphylaxis treated for 30 secs followed by egg albumin-challenge measured after 30 mins; type: functional; settings: 0.5 h, read-out: ID50 (the source's name)
[3] = test system: Rattus norvegicus; assay: Antiallergic activity in po dosed rat assessed as inhibition of egg albumin-induced passive cutaneous anaphylaxis treated for 15 mins followed by egg albumin-challenge measured after 30 mins; type: functional; settings: read-out: ID50 (the source's name)
In short: (§1)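 Oral PCA in rats: intradermal antiserum at four back sites (dose giving ~12×12 mm wheal), compound po 48 h later, 15 min before iv challenge with 0.5 mL saline containing 5 mg Evans blue plus 5 mg egg albumin; skin bluing read 30 min after challenge on two axes per wheal; six rats per dose versus ≥6 vehicle controls; percent inhibition from mean wheal size, one-sided t test.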

[4] = test system: Rattus norvegicus; assay: Antiallergic activity in rat assessed as inhibition of egg albumin-induced passive cutaneous anaphylaxis at 5 mg/kg, iv treated for 30 secs followed by egg albumin-challenge measured after 30 mins relative to control; type: functional; settings: 0.5 h
[5] = Antiallergic activity in passively sensitized rhesus monkey lungs assessed as inhibition of antigen-induced histamine release at 1 x 10^-4 M by fluorometric analysis relative to control; type: functional, Macaca mulatta, Lung
In short: (§2)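 Passively sensitized fragmented lung from a young adult male rhesus monkey, challenged with IgE-antihuman IgE; histamine release measured fluorometrically and SRS-A estimated by guinea pig ileum bioassay; inhibition relative to control; replicates given as number of separate lung preparations.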

[6] = Antiallergic activity in passively sensitized rhesus monkey lungs assessed as inhibition of antigen-induced histamine release at 1 x 10^-5 M by fluorometric analysis relative to control; type: functional, Macaca mulatta, Lung; in short: as §2
[7] = Antiallergic activity in passively sensitized rhesus monkey lungs assessed as inhibition of antigen-induced slow reacting substance of anaphylaxis release at 1 x 10^-4 M relative to control; type: functional, Macaca mulatta, Lung; in short: as §2
[8] = Antiallergic activity in passively sensitized rhesus monkey lungs assessed as inhibition of antigen-induced slow reacting substance of anaphylaxis release at 1 x 10^-5 M relative to control; type: functional, Macaca mulatta, Lung; in short: as §2
[9] = test system: Rattus norvegicus; assay: Antiallergic activity in rat assessed as inhibition of egg albumin-induced passive cutaneous anaphylaxis at 25 mg/kg, po treated for 15 mins followed by egg albumin-challenge measured after 30 mins relative to control; type: functional; in short: as §1

Row | Compound | inhibition in vivo at 10 mg/kg [1] | ED50 [2] | further results
1 | CC(=O)C1=C(O)/C(=C(\C)Nc2ccc(F)cc2)C(=O)OC1=O | 54% |  | 
2 | CC(=O)C1=C(O)/C(=C(\C)Nc2cc(NC(=O)C(=O)O)cc(NC(=O)C(=O)O)c2)C(=O)OC1=O |  | 0.05 mg/kg | ED50 [3]: 19 mg/kg
3 | CC(=O)C1=C(O)/C(=C(\C)N)C(=O)OC1=O |  |  | inhibition in vivo at 5 mg/kg [4]: 17%
4 | CCCCCCC(=O)c1c(O)oc(=O)c(C(=O)CCCCCC)c1O | 27% |  | 
5 | CC(=O)Nc1cc(O)cc(N/C(C)=C2\C(=O)OC(=O)C(C(C)=O)=C2O)c1 |  | 0.02 mg/kg | inhibition (INH) [5]: 57%; inhibition (INH) [6]: 17%; inhibition (INH) [7]: 22%; inhibition (INH) [8]: 6%; inhibition in vivo at 25 mg/kg [9]: 2%
6 | CC(=O)C1=C(O)/C(=C(\C)Nc2ccccc2Cl)C(=O)OC1=O | 36% |  | 
7 | COc1ccc(N/C(C)=C2\C(=O)OC(=O)C(C(C)=O)=C2O)cc1 |  |  | inhibition in vivo at 5 mg/kg [4]: 27%
8 | CCC(=O)c1c(O)oc(=O)c(C(=O)CC)c1O | 39% |  | 
9 | CC(=O)Nc1ccc(N/C(C)=C2\C(=O)OC(=O)C(C(C)=O)=C2O)cc1 |  |  | inhibition in vivo at 5 mg/kg [4]: 19%
10 | CC(=O)C1=C(O)/C(=C(\C)N(C)c2ccc(O)cc2)C(=O)OC1=O |  |  | inhibition in vivo at 5 mg/kg [4]: 42%
11 | CC(=O)C1=C(O)/C(=C(\C)Nc2cc(O)c(O)c(O)c2)C(=O)OC1=O |  | 0.4 mg/kg | inhibition in vivo at 25 mg/kg [9]: -3%
12 | CC(=O)Nc1cc(N)cc(N/C(C)=C2\C(=O)OC(=O)C(C(C)=O)=C2O)c1 |  | 0.1 mg/kg | inhibition (INH) [5]: 17%; inhibition (INH) [7]: 8%; inhibition in vivo at 25 mg/kg [9]: 11%
13 | CC(=O)C1=C(O)/C(=C(\C)Nc2cc(O)ccc2N)C(=O)OC1=O |  |  | inhibition in vivo at 5 mg/kg [4]: 47%
14 | CCOC(=O)c1ccccc1N/C(C)=C1\C(=O)OC(=O)C(C(C)=O)=C1O |  |  | inhibition in vivo at 5 mg/kg [4]: 18%
15 | CCCC(=O)c1c(O)oc(=O)c(C(=O)CCC)c1O | 3% |  | 
16 | COC(=O)c1ccc(N/C(C)=C2\C(=O)OC(=O)C(C(C)=O)=C2O)cc1 |  |  | inhibition in vivo at 5 mg/kg [4]: 6%

Row | Compound | inhibition in vivo at 10 mg/kg [1] | ED50 [2] | further results
17 | COc1ccc(N(C)/C(C)=C2\C(=O)OC(=O)C(C(C)=O)=C2O)cc1 |  |  | inhibition in vivo at 5 mg/kg [4]: 37%
18 | CCCCC(=O)c1c(O)oc(=O)c(C(=O)CCCC)c1O | 69% |  | 
19 | CC(=O)C1=C(O)/C(=C(\C)Nc2ccccc2)C(=O)OC1=O | 76% |  | 
20 | CC(=O)C1=C(O)/C(=C(\C)Nc2cccc(Cl)c2)C(=O)OC1=O | 74% |  | 
21 | CC(=O)C1=C(O)/C(=C(\C)Nc2ccc(C)cc2)C(=O)OC1=O | 33% |  | 
22 | CC(C)CC(=O)c1c(O)oc(=O)c(C(=O)CC(C)C)c1O | 23% |  | 
23 | CC(=O)C1=C(O)/C(=C(\C)Nc2cccc(NC(=O)C(O)CO)c2)C(=O)OC1=O (stereo not drawn) |  | 0.05 mg/kg | inhibition in vivo at 25 mg/kg [9]: 55%
24 | CC(=O)C1=C(O)/C(=C(\C)Nc2ccc(Cl)c(Cl)c2)C(=O)OC1=O | 10% |  | 
25 | CC(=O)C1=C(O)/C(=C(\C)Nc2cc(N)cc(N)c2)C(=O)OC1=O |  | 0.5 mg/kg | ED50 [3]: 0.9 mg/kg
26 | CC(=O)C1=C(O)/C(=C(\C)Nc2ccc(Cl)cc2)C(=O)OC1=O | 84% |  | 
27 | CCOC(=O)C(=O)Nc1cc(NC(=O)C(=O)OCC)cc(N/C(C)=C2\C(=O)OC(=O)C(C(C)=O)=C2O)c1 |  | 0.03 mg/kg | ED50 [3]: 6.5 mg/kg
28 | CC(=O)C1=C(O)/C(=C(\C)Nc2ccc([N+](=O)[O-])cc2)C(=O)OC1=O | 17% |  | 
29 | CCCC(=O)Nc1cc(NC(=O)CCC)cc(N/C(C)=C2\C(=O)OC(=O)C(C(C)=O)=C2O)c1 |  | 0.05 mg/kg | inhibition in vivo at 25 mg/kg [9]: 7%
30 | CC(=O)C1=C(O)/C(=C(\C)Nc2c(Cl)cccc2Cl)C(=O)OC1=O | 3% |  | 
31 | CCOC(=O)Nc1cc(NC(=O)OCC)cc(N/C(C)=C2\C(=O)OC(=O)C(C(C)=O)=C2O)c1 |  | 0.25 mg/kg | inhibition in vivo at 25 mg/kg [9]: -18%
32 | CC(=O)C1=C(O)/C(=C(\C)Nc2cccc(NC(=N)N)c2)C(=O)OC1=O.O=[N+]([O-])O |  | 0.9 mg/kg | inhibition in vivo at 25 mg/kg [9]: -7%
